# A selection: hits, their analogues and other compounds. The true share with any hit is near 3.2%.
# DENV2 CPE rescue – inhibitors of DENV2 cytopathic effect, primary screen, cell-based, plate reader, single concentration. DENV2-infected cells, cytopathic effect rescue. CPE inhibition, % at 9.99 µM. hit rate 1.7% among 350,000; in the data active = CPE inhibition above about 20%, passing the limit was not always enough; inconclusive = no clear call, values can overlap the other calls; tested in BHK-21 cells
# PfHsp90 yeast 2 – growth inhibition of PfHsp90-expressing yeast, primary screen, antimalarial PfHsp90 inhibitor project, S. cerevisiae, BacTiter-Glo luminescence, single point, set 2 | BacTiter-Glo ATP, 48 h; yeast lacking PDR1 and PDR3 efflux regulators | inhibition, % at 9.4 µM | hit rate 0.32% among 310,000;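 active = every replicate shows inhibition above about 80%, whatever the replicate mean, limit read from the data; inconclusive = mean inhibition reaches the set limit but some replicate falls short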
# S100A4 MyoIIA – inhibitors of S100A4-myosin IIA peptide binding, primary screen, biochemical, fluorescence polarization, TAMRA-MyoIIA peptide; hit rate 0.14% among 360,000; inhibition, % at 10.7 µM;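 active = mean inhibition of at least 70% across replicates, with every replicate also reaching that level; inconclusive = mean inhibition reaches 70% but some replicates fall short; inactive = mean inhibition below 70%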
#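 Material: S100A4 monomer protein / Buffer or medium: 50 mM HEPES pH 7.2, 10 mM CaCl2, 100 mM KCl / Times: 5 min incubation before reading / Benchmarks: neutral control DMSO, positive control TFP / Reagent: labelled myosin peptide probe, 5 nM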
# Cneo AK release – Cryptococcus neoformans cell lysis inducers, primary screen, AK release luminescence, single concentration; C. neoformans lysis, adenylate kinase release luminescence, 4 h; normalised: neutral wells 0, clomiphene wells 100; lysis activity, % at 15 µM; hit rate 0.2% among 360,000; AID 651654, 2012;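 active = mean lysis activity across replicates of at least 80%, whatever share of replicates individually reach that level; inactive = mean lysis activity below 80%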
#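 Assay system: C. neoformans cells. Amount: yeast cell density of 5 × 10^6 cells/mL. Technique: AK luminescence. Buffer or medium: YPD. Times: static 4 h at 37 °C with compound, 1 h detection. Dosing: single-point compound dose. Read-out: lysis from increased AK signal.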
# AF4-AF9 inh – inhibitors of AF4 peptide binding to AF9, primary screen, biochemical, AlphaScreen, biotin-AF4 peptide, FLAG-AF9, single point | Protein AF-9 (Homo sapiens), P42568 | inhibition, % at 10 µM | hit rate 0.47% among 350,000 | AID 651704, 2012;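 active = every replicate reaching a set inhibition limit, whatever the replicate mean, cut at about 25% in these data; inconclusive = mean inhibition reaches that limit but some replicates miss it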
# Target sequence (P42568 whole entry, looked up): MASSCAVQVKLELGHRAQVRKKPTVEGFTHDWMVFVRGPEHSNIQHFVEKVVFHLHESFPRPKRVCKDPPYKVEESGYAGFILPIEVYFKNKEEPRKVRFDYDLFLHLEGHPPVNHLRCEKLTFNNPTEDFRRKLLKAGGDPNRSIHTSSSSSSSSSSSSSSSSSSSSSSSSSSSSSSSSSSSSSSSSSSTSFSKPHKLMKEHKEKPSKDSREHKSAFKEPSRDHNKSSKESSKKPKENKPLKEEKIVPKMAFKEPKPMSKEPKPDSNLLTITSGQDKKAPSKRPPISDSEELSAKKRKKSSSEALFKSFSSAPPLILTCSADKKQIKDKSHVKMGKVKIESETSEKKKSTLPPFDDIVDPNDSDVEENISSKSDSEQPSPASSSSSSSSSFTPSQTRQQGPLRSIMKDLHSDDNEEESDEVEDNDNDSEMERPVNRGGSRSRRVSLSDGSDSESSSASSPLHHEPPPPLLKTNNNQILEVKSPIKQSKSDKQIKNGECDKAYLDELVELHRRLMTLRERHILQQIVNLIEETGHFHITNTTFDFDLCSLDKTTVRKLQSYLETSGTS
# rRNA inh HTS – reduced GFP signal of wild-type E. coli, primary screen, bacterial rRNA inhibitor project, GFP/RFP fluorescence, OD600, single point. hit rate 1.6% among 350,000. GFP signal change (wild-type ribosome), % (no concentration beside the values). E. coli WT GFP vs humanized-ribosome RFP mutants, 24 h; stronger effect = lower value; DMSO median 0, no signal -100. AID 720706, 2013;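 active = significant combined selectivity score with lowered wild-type GFP, culture density cut under 30%, mutant RFP and density less affected; inactive = any of these conditions unmet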
# A number is an active result; i = inactive; ? = inconclusive; nt = no result shown.
SMILES,DENV2 CPE rescue,PfHsp90 yeast 2,S100A4 MyoIIA,Cneo AK release,AF4-AF9 inh,rRNA inh HTS
Cc1ccc(SCC(=O)Nc2ccc(S(=O)(=O)Nc3nccs3)cc2)cc1,nt,i,i,nt,i,-37
COc1ccc(/C(C)=N/Nc2nc(C)c(C(C)=O)s2)cc1,i,i,i,i,i,i
COc1ccc(S(=O)(=O)N[C@H]2CC[C@@H](CC(=O)NCc3ccccc3F)O[C@H]2CO)cc1,59,nt,i,i,i,i
CNC(=S)N(Cc1ccc(Cl)cc1)Cc1cccs1,i,i,i,i,i,-43
C[C@@H]1CN([C@H](C)CO)C(=O)c2cccc(NS(=O)(=O)c3cn(C)cn3)c2O[C@H]1CN(C)C(=O)Nc1ccc2c(c1)OCO2,72,nt,i,i,i,i
Cc1ccc(S(=O)(=O)CCC(=O)OCc2ccc(Cl)cc2)cc1,i,i,i,nt,i,-26
O=C(CN1CCCCC1)Nc1ccccc1,nt,nt,nt,i,nt,nt
CC(Sc1nc2ncc(Cl)cc2[nH]1)C(=O)Nc1ccc(C(N)=O)cc1 (configuration not stated),117.6,nt,i,i,i,i
CCOC(=O)c1ccc(NC(=O)C(C)Sc2nc(O)c(-c3ccccc3)c(=O)[nH]2)cc1 (configuration not stated),i,i,i,nt,i,i
Cn1ncc(Br)c1C(=O)NC1CCCCCCC1,i,i,i,i,i,i
COCC(=O)Nc1ccc2c(c1)OC[C@@H](C)N(Cc1cccc(F)c1)C[C@@H](C)[C@@H](OC)CN(C)C2=O,i,nt,i,i,i,i
CC(=O)c1ccc(N2CCN(C(=O)Cc3cccs3)CC2)cc1,i,nt,i,153,i,nt
CO[C@@H]1CN(C)C(=O)c2cc(NC(=O)Nc3ccccc3F)ccc2OC[C@H](C)N(CC2CC2)C[C@@H]1C,i,nt,i,i,i,i
O=C(Cn1ccc([N+](=O)[O-])n1)NCC1CCCO1 (configuration not stated),27,i,i,i,i,i
CNC[C@H]1Oc2cc(C#CCOC)ccc2S(=O)(=O)N([C@@H](C)CO)C[C@@H]1C,i,nt,i,i,i,i
CCC(=O)N(C)C[C@H]1Oc2cc(C#CC(C)(C)O)ccc2S(=O)(=O)N([C@@H](C)CO)C[C@H]1C,i,nt,i,i,i,i
C[C@@H]1CCCCO[C@@H](CN(C)C(=O)Nc2cccc3ccccc23)[C@H](C)CN([C@H](C)CO)C(=O)c2cc(NC(=O)C3CCCCC3)ccc2O1,i,nt,i,i,i,i
Cc1ccc(S(=O)(=O)N(C)CC(=O)NCCCc2ccccc2)cc1,i,i,i,i,i,-24
C[C@@H]1CN([C@H](C)CO)C(=O)Cc2cc(NC(=O)Nc3ccc(F)cc3)ccc2O[C@@H]1CN(C)S(=O)(=O)c1cccs1,i,nt,i,i,i,i
O/N=C/c1ccnc(SCc2ccc(Cl)cc2)n1,i,i,i,nt,i,i
O=C(CN1CCN(c2ncc(C(F)(F)F)cc2Cl)CC1)NCCNc1ncc(C(F)(F)F)cc1Cl,nt,99.9,nt,i,nt,nt
Nc1ncnc2c1ncn2[C@@H]1O[C@H](C(=O)N[C@@H](CCc2ccccc2)C(=O)O)[C@@H](O)[C@H]1O,27.8,nt,i,nt,nt,i
C[C@H](NC(=O)[C@@H]1CCCN1C(=O)OC(C)(C)C)c1ccccc1,76.0,nt,i,nt,i,i
CN(Cc1nc2ccccc2c(=O)[nH]1)C(=O)c1cccc(S(=O)(=O)N2CCc3ccccc32)c1,43.7,i,i,i,i,i
COCC(=O)N(C)C[C@H]1Oc2cc(C3=CCCC3)ccc2S(=O)(=O)N([C@@H](C)CO)C[C@H]1C,?,nt,nt,nt,i,i
CC1=CC(C)(C)Nc2ccccc21,28,i,i,i,nt,i

# Source: PubChem (Broad Institute)
